Results from PMC7982424 (Acta Pharmaceutica Sinica. B, 2020).

How the values were obtained:
HIV-1NL4-3 = experiment: Anti-HIV-1 assay in TZM-GFP cells; assay type: cell-based
Summary of the method: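 TZM-GFP cells seeded at 1 × 10^4 per well; after 24 h, medium replaced with test compound at 20 μmol/L, with actives retested at 2 μmol/L. HIV-1NL4-3 (HEK 293FT-transfection stock, MT2-propagated, PEG-concentrated) added at MOI 1 24 h later. After 48 h, GFP-positive cells counted by imaging; inhibition relative to DMSO controls. Duplicates, at least two independent experiments.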

[1] = Microsomal stability assay, mouse liver microsomes; assay type: in vitro ADME; settings: mouse, pH 7.4
[2] = Microsomal stability assay, human liver microsomes; assay type: in vitro ADME; settings: human, pH 7.4
Cytotoxicity assay = assay type: cell-based; settings: human, TZM-GFP cells
Summary of the method: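 TZM-GFP cells were plated at 1 × 10^4 cells per well and exposed continuously to increasing concentrations of test compound for 72 h. Viable cells were counted by XTT. CC50 came from a log(inhibitor) vs normalized response, variable-slope fit for each independent assay, then averaged. Runs were in duplicate across at least two independent experiments; mean ± SD.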

half-life at 1 μmol/L [1]: 3.6 min
half-life at 1 μmol/L [2]: 12 min
SMILES: CN(C(=O)[C@H](Cc1ccccc1)NC(=O)CNC(=O)c1ccccc1)c1cccc(F)c1 [Compound 23, (S)-N-(2-((1-((3-Fluorophenyl)(methyl)amino)-1-oxo-3-phenylpropan-2-yl)amino)-2-oxoethyl)benzamide]
inhibition at 2 µM (HIV-1NL4-3; Human immunodeficiency virus 1, read-out: Inhibition at 2 μmol/L): 3%
inhibition at 20 µM (HIV-1NL4-3; Human immunodeficiency virus 1, read-out: Inhibition at 20 μmol/L): 94%
CC50 at 72 h (Cytotoxicity assay): > 50 µM
